Results as given in ChEMBL document CHEMBL5030505, “Assessment of NR4A Ligands That Directly Bind and Modulate the Orphan Nuclear Receptor Nurr1” (J Med Chem, 2020).

How the values were obtained:
Type in all cases: cell-based
[1] = target: Nuclear receptor subfamily 4 group A member 3 (Homo sapiens) (UniProt Q92570); experiment: Modulation of full length human NOR1 expressed in HEK293 cells co-transfected with luciferase reporter plasmid harboring NBRE response element assessed as increase in luciferase activity incubated for 18 hrs by luciferase reporter gene assay; details: filed as modulator
How it was run: (§1)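 Full-length NOR-1 plasmid was transfected via Lipofectamine 2000, either alone (2 μg) or at 1 μg with full-length RXRα (1 μg). It was paired with a 3xNBRE or 3xNurRE luciferase reporter (6 μg), 8 μg total DNA, for 18 h. Cells were replated at 10,000/well for 4 h, then given a full ligand dose response or vehicle in quadruplicate for 18 h. Luciferase was read; no EC50/IC50 was fitted.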

[2] = target: Nuclear receptor subfamily 4immunitygroup A member 1 (Homo sapiens) (UniProt P22736); experiment: Modulation of full length human Nur77 expressed in SK-N-BE(2) cells co-transfected with luciferase reporter plasmid harboring NBRE response element assessed as increase in luciferase activity incubated for 18 by luciferase reporter gene assay; details: SKNBE2, filed as modulator, time 18.0 hrs
How it was run: (§2)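 Cells seeded at 1.5 million per 10-cm dish. Next day they were transfected (Lipofectamine 2000) with full-length Nur77 or NOR-1 expression plasmid, either alone (2 μg) or 1 μg plus full-length RXRα (1 μg), and 3xNBRE- or 3xNurRE-luciferase reporter (6 μg), 18 h. Cells replated at 10,000/well, 4 h, then ligand dose response added in quadruplicate for 18 h. Luciferase luminescence read.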

[3] = target: Nuclear receptor subfamily 4 group A member 3 (Homo sapiens) (UniProt Q92570); experiment: Modulation of full length human NOR1 expressed in SK-N-BE(2) cells co-transfected with luciferase reporter plasmid harboring NBRE response element assessed as increase in luciferase activity incubated for 18 by luciferase reporter gene assay; details: SKNBE2, filed as modulator, time 18.0 hrs; how it was run: as §2
[4] = target: Nuclear receptor subfamily 4 group A member 3 (Homo sapiens) (UniProt Q92570); experiment: Modulation of full length human NOR1 expressed in PC12 cells co-transfected with RXRalpha and luciferase reporter plasmid harboring NBRE response element assessed as increase in luciferase activity incubated for 18 by luciferase reporter gene assay; details: PC-12, filed as modulator, time 18.0 hrs; how it was run: as §1
[5] = target: Nuclear receptor subfamily 4 group A member 2 (Homo sapiens) (UniProt P43354); experiment: Modulation of full length human Nurr1 expressed in HEK293T cells co-transfected with RXRalpha and luciferase reporter plasmid harboring NurRE response element assessed as increase in luciferase activity incubated for 18 hrs by luciferase reporter-gene assay; details: filed as modulator
How it was run: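 Full-length Nurr1 plasmid, alone (2 μg) or 1 μg plus full-length RXRα (1 μg), cotransfected with 3xNBRE- or 3xNurRE-luciferase reporter (6 μg) using Lipofectamine 2000, 18 h. Cells replated at 10,000/well for 4 h. Four ligand concentrations, or vehicle (water, ethanol or DMSO), added in quadruplicate for 18 h. Luciferase read. Fold change vs vehicle, mean ± s.e.m., one-way ANOVA vs vehicle.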

[6] = target: Nuclear receptor subfamily 4 group A member 3 (Homo sapiens) (UniProt Q92570); experiment: Modulation of full length human NOR1 expressed in SK-N-BE(2) cells co-transfected with RXRalpha and luciferase reporter plasmid harboring NBRE response element assessed as increase in luciferase activity incubated for 18 by luciferase reporter gene assay; details: SKNBE2, filed as modulator, time 18.0 hrs; how it was run: as §2
[7] = target: Nuclear receptor subfamily 4 group A member 2 (Homo sapiens) (UniProt P43354); experiment: Modulation of full length human Nurr1 expressed in SKNBE(2) cells co-transfected with luciferase reporter plasmid harboring NBRE response element assessed as increase in luciferase activity incubated for 18 hrs by luciferase reporter-gene assay; details: SKNBE2, filed as modulator
How it was run: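 Transfection of SK-N-BE(2)-C cells (1:1 EMEM/F12, 10% FBS, 37°C, 5% CO2) used full-length Nurr1 alone (2 μg, no RXRα) with 3xNBRE- or 3xNurRE-luciferase reporter (6 μg) for 18 h. Cells were replated at 10,000/well for 4 h, then exposed to ligand or vehicle in quadruplicate for 18 h. Luminescence was expressed as fold over vehicle, as mean ± s.e.m. (n=4) from 2 independent experiments, one-way ANOVA against vehicle.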

[8] = target: Nuclear receptor subfamily 4 group A member 2 (Homo sapiens) (UniProt P43354); experiment: Modulation of full length human Nurr1 expressed in PC12 cells co-transfected with RXRalpha and luciferase reporter plasmid harboring NurRE response element assessed as increase in luciferase activity incubated for 18 hrs by luciferase reporter-gene assay; details: PC-12, filed as modulator
How it was run: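 PC12 cells were grown at 37°C and 5% CO2 in […] medium with 15% horse serum and 2.5% FBS. They were transfected with full-length Nurr1 (1 μg) plus full-length RXRα (1 μg) and 3xNBRE- or 3xNurRE-luciferase reporter (6 μg) for 18 h, then replated at 10,000 cells/well for 4 h. Ligand or vehicle (water, ethanol or DMSO) was added in quadruplicate for 18 h. Luminescence was read as fold change over vehicle. Results are mean ± s.e.m., n=4, from 2 independent experiments, analysed by one-way ANOVA against vehicle.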

[9] = target: Nuclear receptor subfamily 4 group A member 3 (Homo sapiens) (UniProt Q92570); experiment: Modulation of full length human NOR1 expressed in HEK293 cells co-transfected with luciferase reporter plasmid harboring NurRE response element assessed as increase in luciferase activity incubated for 18 hrs by luciferase reporter gene assay; details: filed as modulator; how it was run: as §1
[10] = target: Nuclear receptor subfamily 4immunitygroup A member 1 (Homo sapiens) (UniProt P22736); experiment: Modulation of full length human Nur77 expressed in HEK293 cells co-transfected with RXRalpha and luciferase reporter plasmid harboring NurRE response element assessed as increase in luciferase activity incubated for 18 hrs by luciferase reporter gene assay; details: filed as modulator; how it was run: as §2
[11] = target: Nuclear receptor subfamily 4 group A member 3 (Homo sapiens) (UniProt Q92570); experiment: Modulation of full length human NOR1 expressed in PC12 cells co-transfected with luciferase reporter plasmid harboring NBRE response element assessed as increase in luciferase activity incubated for 18 by luciferase reporter gene assay; details: PC-12, filed as modulator, time 18.0 hrs; how it was run: as §1
[12] = target: Nuclear receptor subfamily 4immunitygroup A member 1 (Homo sapiens) (UniProt P22736); experiment: Modulation of full length human Nur77 expressed in SK-N-BE(2) cells co-transfected with luciferase reporter plasmid harboring NurRE response element assessed as increase in luciferase activity incubated for 18 by luciferase reporter gene assay; details: SKNBE2, filed as modulator, time 18.0 hrs; how it was run: as §2
[13] = target: Nuclear receptor subfamily 4immunitygroup A member 1 (Homo sapiens) (UniProt P22736); experiment: Modulation of full length human Nur77 expressed in HEK293 cells co-transfected with luciferase reporter plasmid harboring NurRE response element assessed as increase in luciferase activity incubated for 18 hrs by luciferase reporter gene assay; details: filed as modulator; how it was run: as §2
[14] = target: Nuclear receptor subfamily 4 group A member 3 (Homo sapiens) (UniProt Q92570); experiment: Modulation of full length human NOR1 expressed in HEK293T cells co-transfected with RXRalpha luciferase reporter plasmid harboring NBRE response element assessed as increase in luciferase activity incubated for 18 hrs by luciferase reporter gene assay; details: filed as modulator; how it was run: as §1
[15] = target: Nuclear receptor subfamily 4immunitygroup A member 1 (Homo sapiens) (UniProt P22736); experiment: Modulation of full length human Nur77 expressed in HEK293 cells co-transfected with luciferase reporter plasmid harboring NBRE response element assessed as increase in luciferase activity incubated for 18 hrs by luciferase reporter gene assay; details: filed as modulator; how it was run: as §2
[16] = target: Nuclear receptor subfamily 4immunitygroup A member 1 (Homo sapiens) (UniProt P22736); experiment: Modulation of full length human Nur77 expressed in PC12 cells co-transfected with RXRalpha and luciferase reporter plasmid harboring NBRE response element assessed as increase in luciferase activity incubated for 18 by luciferase reporter gene assay; details: PC-12, filed as modulator, time 18.0 hrs; how it was run: as §2
[17] = target: Nuclear receptor subfamily 4immunitygroup A member 1 (Homo sapiens) (UniProt P22736); experiment: Modulation of full length human Nur77 expressed in SK-N-BE(2) cells co-transfected with RXRalpha and luciferase reporter plasmid harboring NBRE response element assessed as increase in luciferase activity incubated for 18 by luciferase reporter gene assay; details: SKNBE2, filed as modulator, time 18.0 hrs; how it was run: as §2

Nuclear receptor subfamily 4 group A member 3 (Homo sapiens), sequence (Q92570 whole entry): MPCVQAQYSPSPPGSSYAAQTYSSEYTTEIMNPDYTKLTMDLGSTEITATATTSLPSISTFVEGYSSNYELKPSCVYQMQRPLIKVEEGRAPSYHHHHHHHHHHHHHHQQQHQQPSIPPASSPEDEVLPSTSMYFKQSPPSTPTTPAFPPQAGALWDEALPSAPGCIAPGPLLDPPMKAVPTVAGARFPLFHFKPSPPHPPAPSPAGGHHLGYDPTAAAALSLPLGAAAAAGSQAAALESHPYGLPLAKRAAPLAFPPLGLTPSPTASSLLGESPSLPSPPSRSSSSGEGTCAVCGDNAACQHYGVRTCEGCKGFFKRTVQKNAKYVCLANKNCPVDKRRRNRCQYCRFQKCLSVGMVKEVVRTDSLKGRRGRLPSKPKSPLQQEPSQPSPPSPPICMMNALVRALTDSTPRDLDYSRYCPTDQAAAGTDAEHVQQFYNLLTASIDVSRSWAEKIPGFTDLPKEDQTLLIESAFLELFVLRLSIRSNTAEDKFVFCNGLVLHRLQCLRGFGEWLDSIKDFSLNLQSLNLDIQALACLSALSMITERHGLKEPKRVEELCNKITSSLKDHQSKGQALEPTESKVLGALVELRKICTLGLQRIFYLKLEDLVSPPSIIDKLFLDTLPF
Nuclear receptor subfamily 4immunitygroup A member 1 (Homo sapiens), sequence (P22736 whole entry): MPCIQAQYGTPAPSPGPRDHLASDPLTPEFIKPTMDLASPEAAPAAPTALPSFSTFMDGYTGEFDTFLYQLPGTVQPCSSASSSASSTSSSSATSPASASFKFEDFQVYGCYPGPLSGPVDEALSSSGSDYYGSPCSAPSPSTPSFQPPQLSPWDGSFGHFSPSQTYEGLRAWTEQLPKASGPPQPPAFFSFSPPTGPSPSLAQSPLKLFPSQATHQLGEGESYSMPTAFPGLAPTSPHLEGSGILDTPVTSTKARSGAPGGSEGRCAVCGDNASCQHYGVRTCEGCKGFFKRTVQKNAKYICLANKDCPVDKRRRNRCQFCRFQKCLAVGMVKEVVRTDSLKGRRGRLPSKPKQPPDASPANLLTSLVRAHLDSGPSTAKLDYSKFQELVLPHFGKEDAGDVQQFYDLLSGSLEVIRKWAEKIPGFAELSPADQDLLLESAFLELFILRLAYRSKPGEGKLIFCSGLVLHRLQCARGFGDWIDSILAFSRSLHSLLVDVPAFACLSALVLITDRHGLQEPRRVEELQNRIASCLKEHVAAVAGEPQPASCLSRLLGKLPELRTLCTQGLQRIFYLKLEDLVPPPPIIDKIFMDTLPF
Nuclear receptor subfamily 4 group A member 2 (Homo sapiens), sequence (P43354 whole entry): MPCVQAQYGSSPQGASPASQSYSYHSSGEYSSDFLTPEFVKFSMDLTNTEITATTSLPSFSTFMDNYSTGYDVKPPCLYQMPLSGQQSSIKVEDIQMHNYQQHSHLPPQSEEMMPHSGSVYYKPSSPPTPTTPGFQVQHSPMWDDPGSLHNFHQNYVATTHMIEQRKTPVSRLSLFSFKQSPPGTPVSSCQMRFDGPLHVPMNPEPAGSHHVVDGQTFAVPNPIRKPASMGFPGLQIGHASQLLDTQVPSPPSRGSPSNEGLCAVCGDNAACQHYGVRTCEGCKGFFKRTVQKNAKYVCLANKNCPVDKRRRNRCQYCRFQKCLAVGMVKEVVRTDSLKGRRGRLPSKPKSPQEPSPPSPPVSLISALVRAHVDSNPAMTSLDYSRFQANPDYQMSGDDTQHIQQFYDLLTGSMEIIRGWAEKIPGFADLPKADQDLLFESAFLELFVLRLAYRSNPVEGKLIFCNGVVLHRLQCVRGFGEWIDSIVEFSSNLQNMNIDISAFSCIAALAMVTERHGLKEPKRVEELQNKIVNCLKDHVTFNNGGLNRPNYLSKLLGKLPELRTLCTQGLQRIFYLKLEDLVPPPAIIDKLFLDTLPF

Row | Activity [1] | Activity [2] | Activity [3] | Activity [4] | Activity [5] | Activity [6] | Activity [7] | Activity [8] | Activity [9] | Activity [10] | Activity [11] | Activity [12] | Activity [13] | Activity [14] | Activity [15] | Activity [16] | Activity [17] | SMILES
1 | Dose-Dependent Effect | Dose-Dependent Effect | Dose-Dependent Effect | Dose-Dependent Effect | Dose-Dependent Effect | Dose-Dependent Effect | Dose-Dependent Effect | Dose-Dependent Effect | Dose-Dependent Effect | Dose-Dependent Effect | Dose-Dependent Effect | Dose-Dependent Effect | Dose-Dependent Effect | Dose-Dependent Effect | Dose-Dependent Effect | Dose-Dependent Effect | Dose-Dependent Effect | CCN(CC)CCCC(C)Nc1ccnc2cc(Cl)ccc12 (stereo unspecified) [CHLOROQUINE]
2 | Dose-Dependent Effect | Dose-Dependent Effect | Dose-Dependent Effect | Dose-Dependent Effect | Dose-Dependent Effect | Dose-Dependent Effect | Dose-Dependent Effect | Dose-Dependent Effect | Dose-Dependent Effect | Dose-Dependent Effect | Dose-Dependent Effect | Dose-Dependent Effect | Dose-Dependent Effect | Dose-Dependent Effect | Dose-Dependent Effect | Dose-Dependent Effect | Dose-Dependent Effect | CCCCCCCC(=O)c1c(O)cc(O)cc1CC(=O)OCC [CYTOSPORONE B]
3 | Dose-Dependent Effect | Dose-Dependent Effect | Dose-Dependent Effect | Dose-Dependent Effect | Dose-Dependent Effect | Dose-Dependent Effect | Dose-Dependent Effect | Dose-Dependent Effect | Dose-Dependent Effect | Dose-Dependent Effect | Dose-Dependent Effect | Dose-Dependent Effect | Dose-Dependent Effect | Dose-Dependent Effect | Dose-Dependent Effect | Dose-Dependent Effect | Dose-Dependent Effect | CCN(CC)Cc1cc(Nc2ccnc3cc(Cl)ccc23)ccc1O [AMODIAQUINE]
